According to ChEMBL document CHEMBL1154067, “Antiviral and cytotoxic activities of aminoarylazo compounds and aryltriazene derivatives” (Bioorg Med Chem, 2009):
Calls of active or inactive are those of the source. The rule behind the calls is not given here.

system: Respiratory syncytial virus; test: Antiviral activity against Respiratory syncytial virus A2 infected in Vero-76 cells after 5 days by plaque reduction assay; assay type: functional, organism-based; conditions: human respiratory syncytial virus, A2, Vero 76, 120 h

| SMILES | EC50 [µM] |
| --- | --- |
| O=[N+]([O-])c1cccc(/N=N/N2CCCCC2)c1 | > 83 |
| Fc1ccc(F)c(/N=N/N2CCCC2)c1 | > 100 |
| Brc1cccc(/N=N/N2CCCC2)c1 | > 100 |
| Brc1ccc(/N=N/N2CCCCC2)cc1 | 73 |
| O=c1cccc2n1CC1CC2CN(/N=N/c2ccc(Cl)cc2)C1 (configuration not stated) | > 55 |
| c1ccc(/N=N/Nc2ccccc2)cc1 | ≥ 90 |

system: Bovine viral diarrhea virus 1; test: Antiviral activity against Bovine viral diarrhea virus infected in MDBK cells assessed as inhibition of virus-induced cytopathicity after 3 to 4 days by MTT assay; assay type: functional, organism-based; conditions: Bovine viral diarrhea virus isolates and strains

| SMILES | EC50 [µM] |
| --- | --- |
| Cn1c2cc(N3CCN(c4ccccn4)CC3)c(N)cc2c(=O)c2c(O)cc(O)cc21 | 0.6 |
| O=c1cnn([C@@H]2O[C@H](CO)[C@@H](O)[C@H]2O)c(=O)[nH]1 [6-AZAURIDINE] | > 100 |
| CCCN(CCC)CCSc1n[nH]c2c3ccccc3nc-2n1 | 0.03 |
| Brc1ccc(Cn2ccc3nc(-c4ccccc4)nc-3c2)cc1 | 0.03 |
| c1ccc(/N=N/Nc2ccccc2)cc1 | > 100 |
| NCCCC[C@H](N)C(=O)Nc1cccc(-c2ccc(NC(=O)Nc3nc4ccccc4s3)nc2)c1 | 0.6 |

system: Poliovirus 1; test: Antiviral activity against Human poliovirus 1 strain Sabin after 2 days by plaque reduction assay; assay type: functional; conditions: Enterovirus C, 48 h

| SMILES | EC50 [µM] |
| --- | --- |
| O=c1cnn([C@@H]2O[C@H](CO)[C@@H](O)[C@H]2O)c(=O)[nH]1 [6-AZAURIDINE] | > 20 |
| O=[N+]([O-])c1cccc(/N=N/N2CCCCC2)c1 | > 83 |
| Fc1ccc(F)c(/N=N/N2CCCC2)c1 | 44 |
| Brc1cccc(/N=N/N2CCCC2)c1 | > 100 |
| Brc1ccc(/N=N/N2CCCCC2)cc1 | > 100 |
| O=c1cccc2n1CC1CC2CN(/N=N/c2ccc(Cl)cc2)C1 (configuration not stated) | > 55 |
| c1ccc(/N=N/Nc2ccccc2)cc1 | > 90 |

system: Vero; test: Cytotoxicity against african green monkey Vero 76 cells by crystal violet staining; assay type: cell-based; conditions: chlorocebus sabaeus, vero
Summary of the method: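 Mock-infected Vero 76 seeded at 4 × 10^5 cells/mL, run in parallel with plaque assays, with or without serial compound dilutions. Cell number of monolayers determined by crystal violet staining. CC50 = concentration reducing viable cell number 50%.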

| SMILES | CC50 [µM] |
| --- | --- |
| O=c1cnn([C@@H]2O[C@H](CO)[C@@H](O)[C@H]2O)c(=O)[nH]1 [6-AZAURIDINE] | 20 |
| O=[N+]([O-])c1cccc(/N=N/N2CCCCC2)c1 | 83 |
| Fc1ccc(F)c(/N=N/N2CCCC2)c1 | > 100 |
| Brc1cccc(/N=N/N2CCCC2)c1 | ≥ 100 |
| Brc1ccc(/N=N/N2CCCCC2)cc1 | > 100 |
| O=c1cccc2n1CC1CC2CN(/N=N/c2ccc(Cl)cc2)C1 (configuration not stated) | 55 |

system: Coxsackievirus B2; test: Antiviral activity against Coxsackie virus type B2 virus infected in african green monkey Vero-76 cells after 3 days by plaque reduction assay; assay type: functional, organism-based; conditions: Enterovirus B, Vero 76, 72 h
Summary of the method: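 Vero 76 cells seeded at 2 × 10^5 cells/well, grown overnight to confluence at 37 °C in 5% CO2, then infected at 50–100 PFU/well. Unadsorbed virus removed. Overlay of DMEM with 1% inactivated FCS and 0.75% methylcellulose, with or without serial compound dilutions. After 3 days at 37 °C, fixed and stained with crystal violet in PBS/50% ethanol; plaques counted. EC50 is the concentration reducing plaque number by 50%.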

| SMILES | EC50 [µM] |
| --- | --- |
| O=c1cnn([C@@H]2O[C@H](CO)[C@@H](O)[C@H]2O)c(=O)[nH]1 [6-AZAURIDINE] | > 20 |
| O=[N+]([O-])c1cccc(/N=N/N2CCCCC2)c1 | > 83 |
| Fc1ccc(F)c(/N=N/N2CCCC2)c1 | 35 |
| Brc1cccc(/N=N/N2CCCC2)c1 | > 100 |
| Brc1ccc(/N=N/N2CCCCC2)cc1 | 25 |
| O=c1cccc2n1CC1CC2CN(/N=N/c2ccc(Cl)cc2)C1 (configuration not stated) | > 55 |
| c1ccc(/N=N/Nc2ccccc2)cc1 | > 90 |

system: Mammalian orthoreovirus 1; test: Antiviral activity against Reovirus-1 infected in BHK-21 cells assessed as inhibition of virus-induced cytopathicity after 3 to 4 days by MTT assay; assay type: functional, organism-based; conditions: Mammalian orthoreovirus 1, BHK-21
Summary of the method: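 BHK-21 cells seeded at 5 × 10^4 cells/well, grown overnight to confluent monolayers at 37 °C in 5% CO2, then infected at m.o.i. 0.01 in serum-free medium. One hour later, MEM Earle's with 1% final inactivated FCS added, with or without serial compound dilutions. Viability read by MTT after 3–4 days at 37 °C. EC50 is the concentration giving 50% protection from cytopathogenicity.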

| SMILES | EC50 [µM] |
| --- | --- |
| O=c1cnn([C@@H]2O[C@H](CO)[C@@H](O)[C@H]2O)c(=O)[nH]1 [6-AZAURIDINE] | > 100 |
| O=[N+]([O-])c1cccc(/N=N/N2CCCCC2)c1 | > 100 |
| Fc1ccc(F)c(/N=N/N2CCCC2)c1 | > 100 |
| Brc1cccc(/N=N/N2CCCC2)c1 | > 100 |
| Brc1ccc(/N=N/N2CCCCC2)cc1 | > 100 |
| O=c1cccc2n1CC1CC2CN(/N=N/c2ccc(Cl)cc2)C1 (configuration not stated) | > 85 |
| c1ccc(/N=N/Nc2ccccc2)cc1 | > 100 |

system: Vaccinia virus; test: Antiviral activity against Vaccinia virus after 3 days by plaque reduction assay; assay type: functional, organism-based; conditions: Orthopoxvirus vaccinia

| SMILES | Activity |
| --- | --- |
| O=[N+]([O-])c1cccc(/N=N/N2CCCCC2)c1 | inactive |
| Fc1ccc(F)c(/N=N/N2CCCC2)c1 | inactive |
| Brc1cccc(/N=N/N2CCCC2)c1 | inactive |
| Brc1ccc(/N=N/N2CCCCC2)cc1 | inactive |
| O=c1cccc2n1CC1CC2CN(/N=N/c2ccc(Cl)cc2)C1 (configuration not stated) | inactive |
| c1ccc(/N=N/Nc2ccccc2)cc1 | inactive |

system: MT4; test: Cytotoxicity against human MT4 cells after 96 hrs by MTT assay; assay type: cell-based; conditions: mt4, 96 h
Summary of the method: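 Exponentially growing mock-infected MT-4 seeded at 1 × 10^5 cells/mL in RPMI-1640 with 10% FCS, penicillin and streptomycin. Incubated with or without serial compound dilutions at 37 °C, 5% CO2. Viability by MTT after 96 h. CC50 = concentration reducing viability 50%.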

| SMILES | CC50 [µM] |
| --- | --- |
| O=[N+]([O-])c1cccc(/N=N/N2CCCCC2)c1 | > 100 |
| Fc1ccc(F)c(/N=N/N2CCCC2)c1 | > 100 |
| Brc1cccc(/N=N/N2CCCC2)c1 | > 100 |
| Brc1ccc(/N=N/N2CCCCC2)cc1 | > 100 |
| O=c1cccc2n1CC1CC2CN(/N=N/c2ccc(Cl)cc2)C1 (configuration not stated) | 46 |

system: Yellow fever virus; test: Antiviral activity against Yellow fever virus infected in BHK-21 cells assessed as inhibition of virus-induced cytopathicity after 3 to 4 days by MTT assay; assay type: functional, organism-based; conditions: not given

| SMILES | EC50 [µM] |
| --- | --- |
| O=[N+]([O-])c1cccc(/N=N/N2CCCCC2)c1 | > 100 |
| Fc1ccc(F)c(/N=N/N2CCCC2)c1 | > 100 |
| Brc1cccc(/N=N/N2CCCC2)c1 | > 100 |
| Brc1ccc(/N=N/N2CCCCC2)cc1 | > 100 |
| O=c1cccc2n1CC1CC2CN(/N=N/c2ccc(Cl)cc2)C1 (configuration not stated) | > 85 |
| c1ccc(/N=N/Nc2ccccc2)cc1 | > 100 |

system: not listed separately; test: Cytotoxicity against hamster BHK21 cells assessed as reduction in cell viability after 48 to 96 hrs by MTT assay; assay type: cell-based, Mesocricetus auratus, BHK-21; conditions: bhk-21
Summary of the method: (§1)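 Mock-infected cells in maintenance medium, MDBK at 6 × 10^5 and BHK at 1 × 10^6 cells/mL initial density, with or without serial compound dilutions. Run in parallel with antiviral assays. Viability by MTT after 48–96 h at 37 °C, 5% CO2. CC50 = concentration reducing viability 50%.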

| SMILES | CC50 [µM] |
| --- | --- |
| O=c1cnn([C@@H]2O[C@H](CO)[C@@H](O)[C@H]2O)c(=O)[nH]1 [6-AZAURIDINE] | > 100 |
| O=[N+]([O-])c1cccc(/N=N/N2CCCCC2)c1 | > 100 |
| Fc1ccc(F)c(/N=N/N2CCCC2)c1 | > 100 |
| Brc1cccc(/N=N/N2CCCC2)c1 | > 100 |
| Brc1ccc(/N=N/N2CCCCC2)cc1 | > 100 |
| O=c1cccc2n1CC1CC2CN(/N=N/c2ccc(Cl)cc2)C1 (configuration not stated) | 85 |

system: not listed separately; test: Cytotoxicity against MDBK cells after 48 to 96 hrs by MTT assay; assay type: cell-based, Bos taurus; conditions: cattle, mdbk; summary of the method: as §1

| SMILES | CC50 [µM] |
| --- | --- |
| O=c1cnn([C@@H]2O[C@H](CO)[C@@H](O)[C@H]2O)c(=O)[nH]1 [6-AZAURIDINE] | > 100 |
| O=[N+]([O-])c1cccc(/N=N/N2CCCCC2)c1 | > 100 |
| Fc1ccc(F)c(/N=N/N2CCCC2)c1 | > 100 |
| Brc1cccc(/N=N/N2CCCC2)c1 | > 100 |
| Brc1ccc(/N=N/N2CCCCC2)cc1 | > 100 |
| O=c1cccc2n1CC1CC2CN(/N=N/c2ccc(Cl)cc2)C1 (configuration not stated) | 97 |

system: Vesicular stomatitis virus; test: Antiviral activity against Vesicular stomatitis virus after 2 days by plaque reduction assay; assay type: functional, organism-based; conditions: not given

| SMILES | Activity |
| --- | --- |
| O=[N+]([O-])c1cccc(/N=N/N2CCCCC2)c1 | inactive |
| Fc1ccc(F)c(/N=N/N2CCCC2)c1 | inactive |
| Brc1cccc(/N=N/N2CCCC2)c1 | inactive |
| Brc1ccc(/N=N/N2CCCCC2)cc1 | inactive |
| O=c1cccc2n1CC1CC2CN(/N=N/c2ccc(Cl)cc2)C1 (configuration not stated) | inactive |
| c1ccc(/N=N/Nc2ccccc2)cc1 | inactive |

system: Human immunodeficiency virus 1; test: Antiviral activity against HIV1 infected in human MT4 cells assessed as inhibition of virus-induced cytopathicity after 4 days by MTT assay; assay type: functional, organism-based; conditions: not given

| SMILES | inhibition |
| --- | --- |
| O=[N+]([O-])c1cccc(/N=N/N2CCCCC2)c1 | inactive |
| Fc1ccc(F)c(/N=N/N2CCCC2)c1 | inactive |
| Brc1cccc(/N=N/N2CCCC2)c1 | inactive |
| Brc1ccc(/N=N/N2CCCCC2)cc1 | inactive |
| O=c1cccc2n1CC1CC2CN(/N=N/c2ccc(Cl)cc2)C1 (configuration not stated) | inactive |
| c1ccc(/N=N/Nc2ccccc2)cc1 | inactive |

system: Human alphaherpesvirus 1; test: Antiviral activity against HSV1 infected in Vero-76 cells after 3 days by plaque reduction assay; assay type: functional, organism-based; conditions: Human alphaherpesvirus 1, Vero 76, 72 h

| SMILES | EC50 [µM] |
| --- | --- |
| O=c1cnn([C@@H]2O[C@H](CO)[C@@H](O)[C@H]2O)c(=O)[nH]1 [6-AZAURIDINE] | > 20 |
| O=[N+]([O-])c1cccc(/N=N/N2CCCCC2)c1 | > 83 |
| Fc1ccc(F)c(/N=N/N2CCCC2)c1 | > 100 |
| Brc1cccc(/N=N/N2CCCC2)c1 | > 100 |
| Brc1ccc(/N=N/N2CCCCC2)cc1 | > 100 |
| O=c1cccc2n1CC1CC2CN(/N=N/c2ccc(Cl)cc2)C1 (configuration not stated) | > 55 |
| c1ccc(/N=N/Nc2ccccc2)cc1 | > 90 |
